TMEM16A act – activates or potentiates the mouse TMEM16A chloride channel. 0.3% of 340,000 active. HEK293 TMEM16A/YFP-H148Q/I152L, iodide quench fluorescence; hits give low values. B-score at 10 µM. Q8BHY3. AID 623877;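 active = fluorescence-ratio B-score plate-corrected deviation score at least 3 library SD below zero, with starting fluorescence score within 5 deviations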;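 also: channel opened by trigger with iodide after compound preincubation; score built on the fluorescence ratio of max minus min over baseline; more negative score means more quench and so TMEM16A activation or potentiation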
ANO1 block – mouse TMEM16A channel inhibition, primary screen | Q8BHY3 | HEK293 TMEM16A/YFP iodide influx fluorescence, ionomycin | normalized B-score (activity score, 25-100; higher = stronger inhibition) at 10 µM | 1.2% of 310,000 active;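 active = ratio plate-corrected score three or more library SD toward inhibition, starting fluorescence score within five deviations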;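 also: score derived from kinetic fluorescence span divided by baseline fluorescence per well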
TAAR1 ag – human TAAR1 agonism; 0.99% of 360,000 active; CHO RD-HGA16 TAAR1, Fluo-8 calcium fluorescence; vehicle wells 0%, saturating PEA agonist 100%; activation, % at 3 µM;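 active = activation above the mean activation of all test compounds in the run plus 3 SD, cut at about 38% in these data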
Target sequence (Q96RJ0 whole entry, looked up): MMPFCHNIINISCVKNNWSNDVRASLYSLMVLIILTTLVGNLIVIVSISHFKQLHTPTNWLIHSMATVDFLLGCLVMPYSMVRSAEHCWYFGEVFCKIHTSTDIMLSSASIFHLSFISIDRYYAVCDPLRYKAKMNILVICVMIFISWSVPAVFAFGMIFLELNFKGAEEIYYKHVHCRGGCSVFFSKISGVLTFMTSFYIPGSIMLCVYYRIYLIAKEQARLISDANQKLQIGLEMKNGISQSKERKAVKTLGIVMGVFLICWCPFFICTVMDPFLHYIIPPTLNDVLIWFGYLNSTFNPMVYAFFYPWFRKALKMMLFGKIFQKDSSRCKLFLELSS
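System: CHO RD-HGA16 cells carrying human TAAR1 plus Gα16; Incubation: 17-24 h seeding, 75 min 37 °C dye, 30 min RT; Measured by: Fluo-8 fluorescence, 5 s baseline then 140 s kinetic read; Control set: DMSO and PEA EC100; Replication: single well for each compound.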
CRFBP-R2 agonist – agonists of human CRF-binding protein/CRF-R2 receptor complex; HEK293 CRF-R2/CRF-BP, calcium dye fluorescence (FLIPR); percent of saturating CRF peptide response; activation, % at 13.2 µM; 0.46% of 350,000 active;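 active = activation of at least 50%, plus an integration ratio under a set limit after plate pattern correction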;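 also: plate controls were neutral control wells without compound for no effect and CRF at EC100 for full effect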
TAAR1 antag – human TAAR1 antagonism; CHO RD-HGA16 TAAR1, Fluo-8 calcium fluorescence, antagonist; inhibition, % at 3 µM; 1.5% of 360,000 active; AID 624466;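 active = inhibition above a per-plate cutoff, the mean inhibition of test compounds on that plate plus 3 SD, cut at about 49% in these data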;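 also: 0% = DMSO plus EC80 beta-PEA response and 100% = DMSO alone without agonist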
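System: CHO RD-HGA16 cells bearing hTAAR1. Reagent: EC80 β-phenethylamine stimulus. Schedule: seeding 17-24 h prior, 75-min 37 °C, 30-min RT dye loading. Signal: Fluo-8 intracellular calcium dye fluorescence, real-time kinetic reads. Read-out: % inhibition from peak post-agonist over basal fluorescence ratio. Benchmarks: vehicle wells and EC80 agonist wells. Replicates: n of 1.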
CRFR2-BP antag – blocks CRF-induced signaling of the CRF-BP/CRF-R2 complex; HEK293 CRF-R2/CRF-BP, CRF-induced calcium fluorescence; inhibition, % at 11.8 µM; 0.59% of 350,000 active; AID 588475;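 active = inhibition of the ligand-induced calcium signal above about 50% at the single tested concentration, limit read from the data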
Numbers without * were called inactive; i = inactive; / = no result given. An excerpt weighted towards active compounds, which were near 3.9% of everything screened.

SMILES	TMEM16A act	ANO1 block	TAAR1 ag	CRFBP-R2 agonist	TAAR1 antag	CRFR2-BP antag
O=[N+]([O-])c1ccccc1CNCCc1ccc(F)cc1	i	i	36	-1	-7	-2
COc1ccc(CCNCc2ccc(Br)cc2)cc1OC	i	i	15	1	-11	0
Cc1ccc(-c2cc(-c3ccccc3)cc(-c3ccccc3)[n+]2-c2ccccc2)cc1	i	100*	34	66*	104*	-94
Cc1cccc(-n2c(O)c(/C=C/C=Nc3ccccc3)c(=O)[nH]c2=O)c1	i	i	21	56*	29	-52
Cc1nc(SCc2c(Cl)cccc2Cl)nc(OC(=O)N(C)C)c1C	i	i	2	-2	-11	8
Cn1ncnc2c(=O)n(C)c(=O)nc1-2	i	25*	/	-2	/	16
CCOC(=O)c1cccc(-[n+]2c(-c3ccccc3)cc(-c3ccccc3)cc2-c2ccccc2)c1	-5.6*	i	10	9	-9	-114
CCOC(=O)c1ccc(-[n+]2c(-c3ccccc3)cc(-c3ccccc3)cc2-c2ccccc2)cc1	-14*	i	/	38	/	-100
C=C1[C@H]2CC[C@H]3[C@]4(C)C[C@H](O[C@@H]5OC(CO)[C@@H](OSOOO)[C@H](OS(=O)(=O)O)[C@H]5OC(=O)CC(C)C)C[C@@H](C(=O)O)[C@H]4CC[C@]3(C2)[C@H]1O (stereo not given in full)	i	/	4	0	-8	-7
CNCCCc1ccccc1	i	i	43*	4	3	7
CCCCCCCCCCCCCCCC[N+](C)(C)C	i	i	9	4	37	66*
Oc1cc(Cl)c(Cl)c(Cl)c1	i	/	8	20	21	55*
Cc1ccc2nc(-c3ccc(CN4CCC(n5c(=O)[nH]c6cc(Cl)ccc65)CC4)cc3)c(-c3ccccc3)nc2c1	/	/	0	/	21	/
CCN(CC)c1ccc(/C=C2/C(=O)NC(=O)N(CC3CCCO3)C2=O)cc1 (stereo not given)	i	i	42*	9	13	-48
CCN(CC)c1ccc(N=Cc2c(O)n(CCC3=CCCCC3)c(=O)[nH]c2=O)cc1	i	i	8	115*	-14	-132
Cc1c(C)c2ccc(OCC(=O)N3C[C@H]4C[C@@H](C3)c3cccc(=O)n3C4)c(C)c2oc1=O	i	i	1	-2	-4	12
N=C(N)c1c(O)n(C2CCCCC2)c(=O)n(C2CCCCC2)c1=O	i	i	46*	1	18	-15
COc1ccc(CC2(CCc3ccncc3)C(=O)NC(=O)NC2=O)c(OC)c1	i	i	7	8	-1	-7
Cn1c(O)c(/C=C/C=Nc2ccccc2)c(=O)n(C)c1=S	i	i	41*	55*	34	-106
CNS(=O)(=O)c1ccc(N=Cc2c(O)n(-c3cccc(C)c3)c(=O)[nH]c2=O)cc1	i	i	11	5	-2	-23
CC1CC(C)OP(=O)(OCCC#N)O1 (stereo not given)	i	/	2	-1	-17	11
FC(F)(F)Oc1ccc(C2NCc3ccccc3-n3cccc32)cc1 (stereo not given)	i	i	8	-3	16	-16
CCOP(=O)(OCC)c1cccc(O)c1	i	i	9	-1	5	14
CCNC(=S)NCCC1=c2ccccc2=N/C1=C\c1c(O)n(C)c(=O)n(C)c1=O	i	i	9	1	33	12
CN1CCCN(C(=O)COc2cccc(C(F)(F)F)c2)CC1	i	i	1	-1	4	-7
SMILES	TMEM16A act	ANO1 block	TAAR1 ag	CRFBP-R2 agonist	TAAR1 antag	CRFR2-BP antag
O=C1CC(N2CCC(n3c(=O)[nH]c4ccccc43)CC2)C(=O)N1Cc1ccccc1 (stereo not given)	i	i	11	0	11	1
COc1ccccc1CNCCc1ccc(F)cc1	i	i	41*	1	-9	-9
Nc1ccc2ccc3cccc[n+]3c2c1	i	i	40*	163*	8	-92
CCOP(=O)(OCC)c1cc(CC)ccc1O	i	i	1	-2	-12	93*
O=C(c1c[nH]c2ccc(S(=O)(=O)N3CCC4(CC3)OCCO4)cc2c1=O)N1CCC2(CC1)OCCO2	i	i	0	-2	6	-4
COc1cccc(C(c2nnnn2-c2ccc3c(c2)OCCO3)N2CCC(n3c(=O)[nH]c4ccccc43)CC2)c1OC (stereo not given)	/	/	51*	/	79*	/
O=C(c1ccc(Cl)cc1)C1CCCN(Cc2ccc3ncccc3c2)C1 (stereo not given)	i	25*	3	13	-42	-4
C=CCn1c(O)c(C(CC)=NCCc2c[nH]c3ccccc23)c(=O)[nH]c1=O	i	i	9	0	26	-31
COC(=O)C1=C(c2ccc(Cl)c(C(F)(F)F)c2)C[C@@H]2CC[C@H]1N2C(=O)NCCOc1ccc(OC)cc1	i	/	/	0	/	0
Cc1ccc(OC(=O)N(C)C[C@@H]2OCc3ccccc3-c3c(n(C)c4ccccc34)C(=O)N([C@H](C)CO)C[C@H]2C)cc1	/	/	8	/	8	/
CCC(C)c1ccc(N2C(=O)NC(=O)/C(=C/c3cccn3CCOc3ccc(C)cc3)C2=O)cc1 (stereo not given)	i	i	4	60*	17	-91
Cc1cccc(C)c1-n1nnnc1C(c1ccccc1OC(F)(F)F)N1CCC(n2c(=O)[nH]c3ccccc32)CC1 (stereo not given)	/	/	4	/	-29	/
CC12CCC(O)CC1CCC1C2CCC2(C)C(C(=O)CO)CCC12 (stereo not given)	/	/	5	/	24	/
C=CC[C@@H](CC/C=C/C=C/CC/C=C\[C@@H]1CSC([C@@H]2C[C@@H]2C)=N1)OC	/	/	/	-3	/	15
COc1ccc2[nH]cc(CCN(C)C)c2c1	i	i	2	0	-5	14

Bioassay records: PubChem, several laboratories
